Compound activity from PubChem.
Only some compounds are listed: those with a hit (about 1.2% of all), similar ones and a draw of the others.
PP1 inh: counter-screen for PP5 inhibitors: inhibitors of human PP1-alpha. P62136. 320,000 compounds, 0.9% hits. purified PP1alpha, OMFP fluorescence. inhibition, % at 6.7 µM;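 active means inhibition above the mean inhibition of all tested compounds plus 3 SD, computed separately for each screening campaign, cut at about 15% in these data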
Target sequence (P62136 whole entry, looked up): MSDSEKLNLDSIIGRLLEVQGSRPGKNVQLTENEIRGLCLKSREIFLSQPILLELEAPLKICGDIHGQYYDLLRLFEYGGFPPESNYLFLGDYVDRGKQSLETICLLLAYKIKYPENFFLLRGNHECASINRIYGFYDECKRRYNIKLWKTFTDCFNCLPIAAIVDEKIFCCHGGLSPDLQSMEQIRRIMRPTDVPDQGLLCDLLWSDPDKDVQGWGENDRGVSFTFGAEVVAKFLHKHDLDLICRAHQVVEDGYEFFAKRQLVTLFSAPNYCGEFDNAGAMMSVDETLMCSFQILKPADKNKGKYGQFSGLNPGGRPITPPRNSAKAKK
PP5 inh: blocks human protein phosphatase 5 activity. AID 1987. purified PP5c, OMFP substrate fluorescence. P53041. 320,000 compounds, 0.18% hits. inhibition, % at 6.7 µM;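 active means inhibition above the campaign's mean inhibition across all tested compounds plus 3 SD, cut at about 9.5% in these data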;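 further: 0% = DMSO only and 100% = 100 µM cantharidin control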
proCasp7 act: counter-screen for procaspase-3 activators: activators of human procaspase-7 | activation, % at 8.5 µM | P55210 | recombinant procaspase-7, Ac-DEVD-pNA absorbance 405 nm; D23A/D198A/D206A triple mutant, cannot self-cleave; scale: DMSO 0, 5 µM enzyme 100 | 330,000 compounds, 0.093% hits;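 active means percent activation above the screen-wide mean plus 3 SD, cut at about 25% in these data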
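Detection: p-Nitroaniline absorbance at 405 nm, read at 0 and 120 min; system: Uncleavable procaspase-7 mutant enzyme; evaluation: % activation from two-timepoint absorbance difference, scaled to controls; times: 1 h enzyme–compound preincubation and 2 h substrate reaction, both 25 °C; buffer or medium: Zinc-free HEPES pH 7.4 with 300 mM NaCl, 0.01% Triton X-100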
proCasp3 act: procaspase-3 (human) activation | P42574 | activation, % at 8.5 µM | 330,000 compounds, 0.11% hits | recombinant procaspase-3 D3A, Ac-DEVD-pNA absorbance 405 nm;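 active means activation above the mean of all tested compounds plus 3 SD, cut at about 21% in these data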;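 further: 0% = DMSO alone and 100% = DMSO wells spiked with extra 5 µM PC-3 D3A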
Target sequence (P42574 whole entry D9A/D28A/D175A): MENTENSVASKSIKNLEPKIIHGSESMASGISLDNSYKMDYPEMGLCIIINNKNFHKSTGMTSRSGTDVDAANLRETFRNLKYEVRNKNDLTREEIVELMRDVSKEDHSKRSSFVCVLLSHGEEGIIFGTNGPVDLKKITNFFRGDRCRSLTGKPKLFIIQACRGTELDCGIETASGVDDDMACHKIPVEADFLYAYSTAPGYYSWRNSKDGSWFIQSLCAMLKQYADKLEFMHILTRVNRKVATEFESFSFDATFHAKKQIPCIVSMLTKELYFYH
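Assay system: Procaspase-3 D3A mutant, all three cleavage aspartates alanine. Buffer or medium: Zinc-free HEPES saline buffer with Triton X-100. Times: 1 h compound preincubation, 2 h substrate hydrolysis at 25 °C. Measured by: 405 nm absorbance of p-nitroaniline, reads at 0 and 120 min. Read-out basis: percent activation relative to control range. Replicates: singlicate.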
PP5 inh confirm: PP5 (human) inhibition, confirmation; shares compounds with PP5 inh; Purified PP5, fluorogenic phosphatase substrate, fluorescence; inhibition, % at 6.7 µM; 460 compounds, 22% hits; in the data active means inhibition above about 9.5%
PP1 inh counter: counter-screen for PP5 inhibitors: human PP1 phosphatase inhibition. 460 compounds, 4% hits. PP1 enzyme, fluorescent phosphatase substrate. shares compounds with PP5 inh. inhibition, % at 6.7 µM; in the data active means inhibition above about 16%
* = called active by the depositor; · = no result shown.

SMILES | PP1 inh | PP5 inh | proCasp7 act | proCasp3 act | PP5 inh confirm | PP1 inh counter
C/C(=N\NC(=O)c1ccccc1O)C1C(=O)c2ccccc2C1=O | 9 | 4 | 2 | -5 | · | ·
Oc1ccccc1NCC(O)Cn1ccc2ccccc21 (stereo unspecified) | 12 | 9.8* | -15 | -13 | 4 | -2
CCOc1ccc(NC(=O)COC(=O)CCCc2c[nH]c3ccccc23)cc1 | 3 | 9.8* | 7 | 4 | 1 | 3
COC(=O)c1sc(N)c(C(=O)OC)c1COC(=O)c1c(C)noc1C | 3 | 10* | 9 | 15 | -3 | -4
CC(C)[C@]1(c2ccc(Cl)cc2)ON(c2ccccc2C(F)(F)F)C1=O | -5 | 0 | 11 | -2 | · | ·
COC(=O)c1ccc(C23CC4(C2)[C@H](CN(C)[C@@H]4c2ccccc2)C3c2ccc(Cl)nc2)cc1 (stereo partly specified) | 8 | 5 | 5 | 4 | · | ·
CC(C)(C)NC(=O)CSc1nc2cccnc2n1C1CCCCC1 | -1 | 14* | 5 | 4 | 0 | 1
CCc1ccc(NC(=O)CN(CC(=O)Nc2ccc(CC)cc2)CC(C)O)cc1 (stereo unspecified) | 6 | 11* | 7 | -7 | 8 | 5
COc1cccc(NC(=O)CN(C)C(=O)c2cccnc2Nc2cccc(C(F)(F)F)c2)c1 | 8 | 14* | 13 | -1 | 9.7* | 10
COc1ccc(O)c(/C=N/NC(=S)Nc2cccc(S(=O)(=O)N(C)C)c2)c1 | 2 | 12* | -12 | -14 | 0 | 0
CC(C)(NS(=O)(=O)OCC(Cl)(Cl)Cl)c1ccccc1 | 1 | 2 | 2 | 7 | · | ·
COc1ccc(-n2c3c(cc(C(=O)NNc4ccccc4)c2=O)C(=O)CC(C)(C)C3)cc1 | 1 | 2 | -6 | -8 | · | ·
CN(C(=O)CSc1nnc(-c2ccco2)n1Cc1ccccc1)C1CCS(=O)(=O)C1 (stereo unspecified) | -5 | 0 | -9 | -11 | · | ·
O=C(Nc1ccc(Br)cc1)c1cccn1-c1ncc(C(F)(F)F)cc1Cl | 11 | 11* | -7 | 0 | 6 | 4
CCCCCCCCC(=O)N/N=C/c1ccccn1 | -1 | 3 | -1 | 4 | · | ·
COC(=O)c1c(NC(=O)C2C3CCC(O3)C2C(=O)O)sc2c1CCCCCC2 (stereo unspecified) | 3 | 12* | -5 | 9 | 0 | -1
COc1cccc(CSCC(=O)NCCc2ccccc2)c1OC | -5 | 10* | 13 | 9 | -5 | -5
O=C(Nc1nnc(-c2ccco2)o1)c1cccc(Cl)c1 | 2 | 1 | -5 | 2 | · | ·
O=C(Nc1ccc(O)cc1)C1CCCO1 (stereo unspecified) | -4 | 11* | -1 | 15 | -2 | -4
COc1cc2c(cc1OC)C(Cc1ccc(O)c(Oc3ccc(C[C@H]4c5cc(OC)c(OC)cc5CCN4C)cc3)c1)N(C)CC2 (stereo partly specified) | · | · | 1 | 0 | · | ·
O=C(Nc1c(C(=O)NCc2ccco2)cnn1-c1ccccc1)c1cccc(F)c1 | -3 | 11* | 15 | 2 | -7 | -5
O=[N+]([O-])c1ccc(O)c(-c2nn[nH]n2)c1 | 1 | 30* | -12 | -11 | 18* | -5
Cc1nc(SCC(=O)Nc2ccc(CN3CCCC3)cc2)c2c(C)c(C)sc2n1 | -1 | 0 | -3 | 2 | · | ·
CCCCCNC(=O)CC1Nc2c3ccccc3nc(=S)n2C1=O (stereo unspecified) | -2 | 9.9* | 14 | 5 | -5 | -4
CC1=NOC(=O)/C1=C\c1ccc(-c2cc(Cl)ccc2Cl)o1 | -1 | -1 | 3 | -8 | · | ·
SMILES | PP1 inh | PP5 inh | proCasp7 act | proCasp3 act | PP5 inh confirm | PP1 inh counter
COC(=O)CCC(=O)OC1(C)C(=O)C2=CN(C3CC3)C(c3ccc(OC)cc3)=CC2=C(Br)C1=O (stereo unspecified) | 3 | 11* | -23 | -8 | 37* | 12
Nc1cc2nsnc2cc1Br | 5 | 11* | -33 | -20 | 49* | 1
CCOC(=O)c1c(C(F)(F)C(F)(F)C(F)(F)C(F)(F)F)n[nH]c1C | 12 | 14* | 4 | 2 | 9.9* | 13
O=C(NCC(=O)N1CCN(Cc2ccccc2)CC1)c1ccc(Br)o1 | 0 | 0 | -5 | 0 | · | ·
Cc1ccc2cc(CN(C)S(C)(=O)=O)c(=O)[nH]c2c1 | 2 | 2 | 4 | -7 | · | ·
CC1=NN(c2ccccc2)C(=O)/C1=C\C=C1/N(C)c2ccccc2C1(C)C | 9 | 10* | -3 | -14 | 9 | 7
COc1ccc(Nc2sc(C(=O)Nc3cccc(Cl)c3)c(N)c2C(=O)Nc2ccccc2OC)cc1 | 9 | 12* | -1 | -7 | 1 | 6
Oc1c(CNc2ccccc2)cc(COCc2ccccc2)c2cccnc12 | · | · | 1 | 3 | · | ·
Cc1ccc(C(=O)NC(C)c2ccccc2)o1 (stereo unspecified) | -6 | 11* | -3 | 0 | -4 | -2
COC(=O)c1ccc(NC(=O)c2ccc(CN3CCOCC3)cc2)cc1 | -8 | 4 | -12 | 1 | · | ·
COc1ccccc1NC(=O)C(C)Sc1nnc2ccccn12 (stereo unspecified) | -6 | 0 | -12 | 1 | · | ·
CC(C)(CO)NC12CC3CC(CC(C3)C1)C2 | -13 | 11* | 4 | 2 | -2 | -4
CCOC(=O)N1CCN(C(=O)c2cccn3c(=O)c4cc(Cl)ccc4nc23)CC1 | 1 | 11* | -4 | 2 | -5 | -5
Cc1ccc2c(Cl)c(C(=O)NCc3cccnc3)sc2c1 | 0 | 11* | 2 | 6 | -4 | -1
C=C(C)CSC1=C(C#N)C(c2ccsc2)CC(=O)N1 (stereo unspecified) | -1 | 11* | -14 | -1 | -5 | -4
O=S(=O)(c1ccc(OC(F)(F)F)cc1)N1CCC(O)(c2cccc(C(F)(F)F)c2)CC1 | 12 | 11* | -2 | -2 | 7 | 8
COCCCN(C(=O)Cc1coc2cc(C)c(C)cc12)c1c(N)n(Cc2ccccc2)c(=O)[nH]c1=O | -5 | 2 | 2 | -2 | · | ·
COc1cc(/C=C/C(=O)Nc2cc(C(F)(F)F)ccc2Cl)cc(OC)c1OC | 5 | 9.9* | 2 | -9 | 4 | 3
CS(=O)(=O)N1CCN(c2ccc(C(=O)N3CCOCC3)cc2[N+](=O)[O-])CC1 | 0 | 2 | -5 | -3 | · | ·
FC(F)(F)Oc1ccc(Nc2nc(N3CCOCC3)nc(N3CCOCC3)n2)cc1 | -4 | 1 | -4 | 4 | · | ·
CCOC(=O)Cn1c(-c2ccccc2)nc2ccccc2c1=O | -4 | 11* | -11 | 7 | -2 | -2
O=C(Nc1ccc(O)cc1)/C(=C\C=C\c1ccccc1)NC(=O)c1ccccc1 | -3 | 12* | -2 | -3 | -2 | -2
